Screens (PubChem)
FLuc inh counter: Photinus pyralis luciferase inhibition counter-screen; ATPLite firefly luciferase biochemical luminescence, 10 min; inhibition, % at 10 µM; 1.5% of 200,000 active; AID 1006;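 active = inhibition above about 50% when tested at 10 µM, limit read from the data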
Target sequence (P08659 whole entry, looked up): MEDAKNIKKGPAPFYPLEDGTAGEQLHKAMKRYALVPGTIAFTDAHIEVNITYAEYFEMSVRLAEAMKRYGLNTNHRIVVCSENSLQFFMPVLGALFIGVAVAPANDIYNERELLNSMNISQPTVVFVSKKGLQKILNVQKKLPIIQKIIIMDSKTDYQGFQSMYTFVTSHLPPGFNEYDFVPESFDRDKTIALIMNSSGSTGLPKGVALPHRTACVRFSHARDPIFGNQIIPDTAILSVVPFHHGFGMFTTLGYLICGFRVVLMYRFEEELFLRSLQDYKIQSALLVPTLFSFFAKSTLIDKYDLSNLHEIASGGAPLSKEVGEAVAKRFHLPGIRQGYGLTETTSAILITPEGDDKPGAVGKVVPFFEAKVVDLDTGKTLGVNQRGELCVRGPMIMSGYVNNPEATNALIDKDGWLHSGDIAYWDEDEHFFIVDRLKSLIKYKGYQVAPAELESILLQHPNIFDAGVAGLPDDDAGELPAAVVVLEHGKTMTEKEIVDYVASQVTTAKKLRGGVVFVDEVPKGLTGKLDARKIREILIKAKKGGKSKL
STAT1 act: STAT1 signaling activation; activation (% of control), % at 5.5 µM; 2.6% of 200,000 active; NIH 3T3 STAT1-luciferase reporter, IFN-gamma, luminescence; 100% = IFN-gamma alone, no compound;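 active = activation above the screen-wide mean activation plus 3 SD, cut at about 130% in these data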;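 also: raw ratio to IFN-gamma control signal so 100% means no change and 0% no light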
FLuc act counter: firefly luciferase counter-screen for stimulation assays | activation factor at 10 µM | P08659 | AID 1027 | 200,000 tested, under 10 active | ATPlite luciferase biochemical, luminescence, 10 min; 0 = ATP-free wells, 1 = DMSO control;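 active = luciferase activation factor, scaled between plate controls, of at least 2 with compound at 10 µM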
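Material: Luciferase/luciferin reagent mix; Doses: test compounds dosed from 2 mM stocks in 100% DMSO; Schedule: 10 min incubation after luciferase reagent addition, room temperature; Measured by: luminescence from luciferase reaction; Read-out: luminescence gain marking luciferase activators.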
APP 5'UTR act: APP 5'UTR luciferase reporter activation. 1% of 190,000 active. SH-SY5Y APP 5'UTR luciferase reporter, luminescence; zero percent = DMSO vehicle wells. activation, % at 2 µM;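 active = activation above a set limit, based on mean plus 3 SD of controls, cut at about 140% in these data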
NF-kB neuron act: raises NF-kB expression in human neuronal cells; NF-kB reporter expression; stronger effect = higher value; fold change at 12.5 µM; 1.6% of 190,000 active; AID 1239; in the data active = fold change above about 3.3
STAT1 activ conf: confirmation of STAT1 signaling activators. NIH 3T3 STAT1-luciferase reporter, IFN-gamma potentiation, luminescence; 100% = IFN-gamma EC80 alone, no compound. 97% of 1,200 active. activation (% of control), % at 5.7 µM. shares compounds with STAT1 act;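 active = activation above a set limit carried over from the earlier primary STAT1 screen, cut at about 140% in these data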;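 also: simple ratio to median IFN-gamma plus DMSO wells so 0% means no light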
NFkB act: counter-screen for STAT1 activators: NF-kappaB activation; shares compounds with STAT1 act; HEK293T NF-kB luciferase reporter, TNF-alpha stimulated, luminescence; 100% = TNF-alpha with vehicle only; activation (% of control), % at 5.7 µM; 43% of 1,200 active;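 active = activation above the mean of solvent-only control wells plus 3 SD, set per campaign, cut at about 130% in these data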;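 also: TNF-alpha given at a submaximal dose yielding about 80% of full reporter signal; values are well signal over median control so 100% means no change and 0% no light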
STAT3 act STAT1c: counter-screen for STAT1 activators: human STAT3 activation | shares compounds with STAT1 act | U3A cells STAT3-luciferase reporter, IL-6, luminescence; cells lack STAT1; 100 = IL-6 alone, no compound effect | activation (% of control), % at 5.7 µM | 46% of 1,200 active;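 active = activation above the solvent-only control well mean plus 3 SD, set per plate batch, cut at about 110% in these data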;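 also: 0% = no luminescence and 100% = median IL-6 plus DMSO wells; higher means more STAT3 reporter activation so hits are non-selective activators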
* marks the source's active call; other numbers are inactive results; / = no result given. In the library only some 4.3% were active in any assay of this set; here they are far more common.

SMILES	FLuc inh counter	STAT1 act	FLuc act counter	APP 5'UTR act	NF-kB neuron act	STAT1 activ conf	NFkB act	STAT3 act STAT1c
COc1ccc(Nc2oc(-c3ccc(Cl)cc3)nc2C#N)cc1	-2.7	173.7*	1	13.9	3.3*	208.5*	134.7*	124.3*
CCC(=O)Nc1ccc2oc(-c3ccccc3Br)nc2c1	39.1	159.8*	0.6	118.0	5.65*	190.3*	138.2*	99.0
COc1ccc(C(=S)N2CCOCC2)cc1OS(=O)(=O)c1ccccc1[N+](=O)[O-]	-2.8	102.2	1	-3.9	0.77	/	/	/
C#CCn1cnc2c(cnn2-c2ccc(C)c(C)c2)c1=O	3.0	124.9	1	36.8	1.82	/	/	/
Cn1c2c(c(=O)n(C)c1=O)C(c1ccc(Cl)cc1)C(C#N)=C(N)O2 (stereo unspecified)	-4.9	93.5	1	0.1	1.12	/	/	/
Cc1cccn2cc(COc3ccc(-c4ccccc4)cc3)nc12	12.7	162.0*	0.9	44.0	1.7	165.0*	106.3	114.8*
COc1ccc(NC(=O)/C(Cl)=C(/Cl)S(=O)Cc2ccc(Cl)cc2)cn1 (stereo unspecified)	-8.8	291.5*	1.1	-95.9	0.18	278.2*	46.9	101.0
CCSc1nnc(NC(=O)C(C)Sc2nc3ccccc3[nH]2)s1 (stereo unspecified)	-7.7	97.9	1.1	13.2	0.97	/	/	/
O=C(CSc1nc2ccccc2o1)Nc1nncs1	-7.2	97.6	1.1	/	1.1	/	/	/
c1ccc(CNc2ccc3ccccc3n2)nc1	35.9	152.8*	0.6	161.5*	4.7*	199.8*	107.3	91.6
CCC(CC)C(=O)NCCc1cc2ccc(C)cc2[nH]c1=O	-2.3	107.5	1	5.3	1.08	/	/	/
O=C(O)CC/C(=N/NC(=O)c1cccs1)c1ccccc1	-5.9	156.6*	1.1	91.8	2.26	134.5*	112.2	101.7
CC1(C)CSC(=S)N1S(=O)(=O)c1ccccc1	-6.4	92.3	1.1	4.9	1	/	/	/
COc1ccccc1N1C(=O)CC(Sc2n[nH]c(-c3cccc(C)c3)n2)C1=O (stereo unspecified)	11.3	94.2	0.9	-7.7	1.13	/	/	/
COc1cccc(OCC(=O)O/N=C(\N)c2ccc(OC)c(OC)c2)c1	-8.0	98.8	1.1	16.8	1.03	/	/	/
COc1ccc(N/C=C2/Sc3ccccc3NC2=O)cc1	23.0	166.2*	0.8	104.1	1.79	169.9*	112.5	107.1
CC(C)Oc1ccc(C(CC(=O)O)n2cnnn2)cc1 (stereo unspecified)	-10.3	97.6	1.1	1.0	1.05	/	/	/
Cc1nc(N2CCN(S(=O)(=O)c3ccc(F)cc3)CC2)c2c(-c3cccs3)csc2n1	-1.9	94.8	1	-7.4	0.78	/	/	/
Cc1nn(C)c(Cl)c1CN1CCN(C2CCCC2)C(CCO)C1 (stereo unspecified)	4.0	106.9	1	-16.0	1.1	/	/	/
Cc1ccccc1Nc1nc(N)nc(CSc2ccc(F)cc2)n1	2.7	156.1*	1	167.6*	6.03*	194.7*	127.4	124.6*
Cc1cccc(NC(=O)Cn2c(O)c(N=NC(=O)c3ccccc3O)c3ccccc32)c1	31.7	99.6	0.7	7.8	1.12	/	/	/
COc1ccc(-n2ncc3c(NCC4CCCO4)ncnc32)cc1 (stereo unspecified)	37.9	172.5*	0.6	113.6	2.71	182.2*	131.0	122.1*
COc1ccc(C2CCCN2C(=S)Nc2cccc(Cl)c2C)cc1OC (stereo unspecified)	-4.0	90.7	1	3.8	0.81	/	/	/
Cc1ccc(OCc2ccc(Br)cc2)c([N+](=O)[O-])n1	22.4	154.0*	0.8	156.2*	3.78*	175.0*	140.8*	117.6*
CCOC(=O)c1cccc(NC(=O)c2cccs2)c1	-0.5	85.5	1	7.8	1.04	/	/	/
SMILES	FLuc inh counter	STAT1 act	FLuc act counter	APP 5'UTR act	NF-kB neuron act	STAT1 activ conf	NFkB act	STAT3 act STAT1c
CCS(=O)(=O)N1Cc2ccccc2CC1C(=O)Nc1nc2ccccc2s1 (stereo unspecified)	35.0	173.5*	0.7	209.6*	0.91	230.2*	122.6	119.4*
CC(C)=CC(=O)Nc1ccc(Br)cc1	16.7	154.3*	0.8	123.4	5.61*	171.6*	141.2*	108.7
Cc1ccc(N/C=C2/Sc3ccccc3NC2=O)cc1	22.8	168.4*	0.8	122.6	1.73	192.1*	134.6*	90.5
COc1ccccc1N(C)S(=O)(=O)c1ccc(C(=O)OCC(=O)N2CCCCCC2)cc1	0.7	97.6	1	11.6	0.99	/	/	/
Cn1cccc1C(=O)C(=O)Nc1ccc(F)c(F)c1	28.9	154.0*	0.7	139.3*	5.17*	192.7*	132.9	106.7
COc1ccccc1/C=N\N=C(\N)c1ccccn1	27.7	161.7*	0.7	57.3	2.73	190.1*	124.1	107.8
COC(=O)CSc1nc2ccc(C)cc2cc1C#N	-0.3	153.1*	1	118.7	11.3*	275.1*	152.5*	107.6
Cn1c(O)c(C=Nc2ccc(Br)cc2)sc1=O	-0.4	160.2*	1	165.2*	1.9	189.1*	135.7*	98.7
CCN1C(=O)/C(=C/C=C2\C=CN(CC)c3ccccc32)SC1=S	37.2	100.0	0.6	97.7	0.99	/	/	/
COc1cc(NC(=O)c2csc3c2CCCC3)ncn1	30.6	170.8*	0.7	62.4	3.33*	192.6*	127.8	101.7
Cc1ccc(NC(=S)c2nc3ccccc3[nH]2)c(C)c1	84.8*	168.8*	0.2	133.4	3.2	190.5*	121.7	112.7*
Cc1sc2nc(SCC(=O)C(C)(C)C)n(Cc3ccco3)c(=O)c2c1C	-8.2	97.1	1.1	4.2	2	/	/	/
Cc1cc(N)n(-c2ccc(S(N)(=O)=O)cc2[N+](=O)[O-])n1	-8.6	109.3	1.1	-23.1	1.06	/	/	/
CCc1ccc(NC(=O)c2ccccc2Br)cc1	17.3	155.1*	0.8	130.0	4.15*	177.3*	137.8*	102.7
O=c1c2c(nc3cc(-c4ccc(F)cc4)[nH]n13)CCC2	51.0*	152.2*	0.5	98.7	1.04	176.0*	118.1	102.3
Cc1sc2nc3c4ccccc4c(NCc4ccco4)nn3c(=O)c2c1C	2.7	156.6*	1	135.9*	3.75*	207.9*	154.9*	114.4*
OC1(c2ccc(F)cc2)CCN(Cc2nnnn2Cc2cccs2)CC1	-2.9	104.4	1	-8.4	1.52	/	/	/
Cc1c(-c2nc(N)nc(Nc3ccc(F)cc3)n2)oc2ccccc12	-4.3	155.9*	1	151.7*	3.33*	183.0*	142.2*	106.2
O=c1c(C=NCCCO)c(-c2ccccc2)[nH]n1-c1nc2ccccc2s1	3.6	94.6	1	-27.5	0.59	/	/	/
